# Activity calls are given as the source filed them. The calls are words filed in the database; no cut-off is given here.
# Experiments:
# SNU-182 [1] = assay: Growth inhibition of human SNU182 cells at <50 uM in presence of zingerone after 48 hrs by CCK8 assay; format: functional, cell-based
# SNU-182 [2] = assay: (§1) Inhibition of TGFbeta1-induced epithelial-mesenchymal transition in human SNU182 cells assessed as reduction in downregulation of E-cadherin expression preincubated for 2 hrs followed by TGFbeta1 addition measured after 48 hrs in presence of zingerone by Western blot method; format: functional, cell-based
# Outline: (§2)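 SNU182 cells pretreated 2 h with single agents (12.5 or 40 µM) or the mixture (20 and 40 µM), then stimulated with TGF-β1 5 ng/ml for 48 h. E-cadherin and Snail protein detected by Western blot, with GAPDH as loading control.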
# SNU-182 [3] = assay: Inhibition of TGFbeta1-induced epithelial-mesenchymal transition in human SNU182 cells assessed as reduction in upregulation of Snail expression at 12.5 uM preincubated for 2 hrs followed by TGFbeta1 addition measured after 48 hrs by Western blot method; format: functional, cell-based; outline: as §2
# SNU-182 [4] = assay: Growth inhibition of human SNU182 cells assessed as cell growth at 50 uM after 48 hrs by CCK8 assay relative to control; format: functional; details: SNU-182, 48 h, read-out: Activity
# SNU-182 [5] = assay: Inhibition of TGFbeta1-induced epithelial-mesenchymal transition in human SNU182 cells assessed as reduction in downregulation of E-cadherin expression at 12.5 uM preincubated for 2 hrs followed by TGFbeta1 addition measured after 48 hrs by Western blot method; format: functional, cell-based; outline: as §2
# SNU-182 [6] = assay: Growth inhibition of human SNU182 cells at <12.5 uM after 48 hrs by CCK8 assay; format: functional, cell-based
# SNU-182 [7] = assay: Inhibition of TGFbeta1-induced epithelial-mesenchymal transition in human SNU182 cells assessed as reduction in MMP9 activity measured after 48 hrs in presence of zingerone by gelatin zymography assay; format: functional, cell-based
# Outline: (§3)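 Cells serum-starved overnight in 0.2% FBS medium, then left untreated or given TGF-β 5 ng/ml and/or the mixture for 48 h. MMP-2 and MMP-9 activity in conditioned medium determined by gelatin zymography.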
# Homo sapiens = species on record: Homo sapiens; assay: Inhibition of TGFbeta1-induced NF-kB nuclear translocation in human SNU182 cells preincubated for 2 hrs followed by TGFbeta1 addition measured after 12 hrs in presence of zingerone by Western blot method; format: cell-based
# Outline: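 Mixture added to SNU182 cells for 2 h before TGF-β1 for 12 h. Cytosolic and nuclear fractions analysed by Western blot for NF-κB, with COX4 as cytosolic and Lamin B1 as nuclear marker.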
# [8] = biological target: Transcription factor Jun (Homo sapiens) (UniProt P05412); assay: Inhibition of TGFbeta1-induced AP-1 binding activity in human SNU182 cells at 20 to 40 uM measured after 48 hrs in presence of (E)-1-(9-Ethyl-9H-carbazol-3-yl)-5-(4-hydroxy-3-methoxyphenyl)pent-1-en-3-one by luciferase reporter gene assay; format: cell-based
# Transcription factor Jun (Homo sapiens), sequence (P05412 whole entry): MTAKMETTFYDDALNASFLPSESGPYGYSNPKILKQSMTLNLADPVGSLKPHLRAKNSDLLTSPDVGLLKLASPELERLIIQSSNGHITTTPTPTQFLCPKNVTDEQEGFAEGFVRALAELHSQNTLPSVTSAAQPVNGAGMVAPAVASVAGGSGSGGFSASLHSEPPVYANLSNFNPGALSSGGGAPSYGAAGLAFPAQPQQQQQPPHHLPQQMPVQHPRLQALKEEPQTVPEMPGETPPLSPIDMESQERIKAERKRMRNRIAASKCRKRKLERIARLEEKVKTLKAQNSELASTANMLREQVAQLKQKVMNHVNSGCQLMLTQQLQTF
# Outline: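 SNU182 transfected with pGL4.44-AP-1-RE-Luc or empty pGL4.44, pretreated with the mixture (20 and 40 µM), then stimulated with TGF-β1 or DMSO. Luciferase reporter activity read. Mean±SD of triplicates.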
# [9] = biological target: Mitogen-activated protein kinase; ERK1/ERK2 (Homo sapiens) (UniProt P27361+P28482); assay: Inhibition of TGFbeta1-induced p44/42 MAPK phosphorylation in human SNU182 cells measured after 48 hrs in presence of (E)-1-(9-Ethyl-9H-carbazol-3-yl)-5-(4-hydroxy-3-methoxyphenyl)pent-1-en-3-one by Western blot method; format: cell-based
# Mitogen-activated protein kinase; ERK1/ERK2 (Homo sapiens), sequence (P27361 whole entry, looked up): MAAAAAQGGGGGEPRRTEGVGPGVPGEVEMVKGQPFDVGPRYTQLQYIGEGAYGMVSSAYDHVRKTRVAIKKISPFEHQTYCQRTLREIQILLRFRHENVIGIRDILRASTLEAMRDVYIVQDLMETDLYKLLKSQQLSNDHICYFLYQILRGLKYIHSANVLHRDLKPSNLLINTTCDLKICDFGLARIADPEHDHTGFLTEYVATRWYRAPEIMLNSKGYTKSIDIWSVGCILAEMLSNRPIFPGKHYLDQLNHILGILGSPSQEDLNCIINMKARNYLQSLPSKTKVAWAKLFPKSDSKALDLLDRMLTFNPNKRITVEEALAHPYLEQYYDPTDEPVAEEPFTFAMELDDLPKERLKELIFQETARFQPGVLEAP
# Mitogen-activated protein kinase; ERK1/ERK2 (Homo sapiens), sequence (P28482 whole entry, looked up): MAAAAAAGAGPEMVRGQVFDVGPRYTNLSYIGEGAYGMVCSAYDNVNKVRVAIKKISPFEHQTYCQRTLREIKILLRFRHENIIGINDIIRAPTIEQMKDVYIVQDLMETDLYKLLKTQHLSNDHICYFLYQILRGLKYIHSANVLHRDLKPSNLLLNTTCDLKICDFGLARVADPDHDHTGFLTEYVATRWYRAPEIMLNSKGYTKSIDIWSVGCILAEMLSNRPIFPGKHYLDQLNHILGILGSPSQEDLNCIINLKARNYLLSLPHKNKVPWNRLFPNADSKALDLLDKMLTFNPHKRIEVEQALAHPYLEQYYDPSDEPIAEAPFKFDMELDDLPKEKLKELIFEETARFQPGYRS
# Outline: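 SNU182 cells incubated 48 h with TGF-β1 5 ng/ml alone or together with the mixture at 20 and 40 µM, then lysed. Phospho-p42/44 MAPK detected by Western blot, with total p42/44 MAPK as loading control.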
# SNU-182 [10] = assay: Inhibition of TGFbeta1-induced epithelial-mesenchymal transition in human SNU182 cells assessed as reduction in mesenchymal phenotype preincubated for 2 hrs followed by TGFbeta1 addition measured after 48 hrs in presence of (E)-1-(9-Ethyl-9H-carbazol-3-yl)-5-(4-hydroxy-3-methoxyphenyl)pent-1-en-3-one; format: functional, cell-based
# Outline: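 Cells preincubated 2 h in serum-free medium with the mixture (20 and 40 µM), then treated with TGF-β1 5 ng/ml for 48 h. Morphology (spindle-like, elongated shape, scattering) assessed by microscopy.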
# SNU-182 [11] = assay: (§4) Inhibition of TGFbeta1-induced epithelial-mesenchymal transition in human SNU182 cells assessed as reduction in upregulation of Snail expression preincubated for 2 hrs followed by TGFbeta1 addition measured after 48 hrs in presence of (E)-1-(9-Ethyl-9H-carbazol-3-yl)-5-(4-hydroxy-3-methoxyphenyl)pent-1-en-3-one by Western blot method; format: functional, cell-based; outline: as §2
# SNU-182 [12] = assay: Inhibition of TGFbeta1-induced epithelial-mesenchymal transition in human SNU182 cells assessed as reduction in downregulation of E-cadherin expression at 40 uM preincubated for 2 hrs followed by TGFbeta1 addition measured after 48 hrs by Western blot method; format: functional, cell-based; outline: as §2
# SNU-182 [13] = assay: as §1, with “(E)-1-(9-Ethyl-9H-carbazol-3-yl)-5-(4-hydroxy-3-methoxyphenyl)pent-1-en-3-one” for “zingerone”; format: functional, cell-based; outline: as §2
# SNU-182 [14] = assay: Growth inhibition of human SNU182 cells at <50 uM in presence of (E)-1-(9-Ethyl-9H-carbazol-3-yl)-5-(4-hydroxy-3-methoxyphenyl)pent-1-en-3-one after 48 hrs by CCK8 assay; format: functional, cell-based
# SNU-182 [15] = assay: as §4, with “N-cadherin” for “Snail”; format: functional, cell-based
# Outline: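 Pretreatment of SNU182 cells with the mixture at 20 and 40 µM for 2 h in serum-free medium, followed by TGF-β1 5 ng/ml for 48 h. N-cadherin and Snail detected by Western blot against GAPDH.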
# [16] = biological target: T1, NF-kappa-B inhibitor alpha (Homo sapiens) (UniProt P25963); assay: Inhibition of TGFbeta1-induced IkB-alpha phosphorylation in human SNU182 cells at 20 to 40 uM preincubated for 2 hrs followed by TGFbeta1 addition measured after 120 mins in presence of (E)-1-(9-Ethyl-9H-carbazol-3-yl)-5-(4-hydroxy-3-methoxyphenyl)pent-1-en-3-one by Western blot method; format: cell-based
# T1 sequence (whole entry): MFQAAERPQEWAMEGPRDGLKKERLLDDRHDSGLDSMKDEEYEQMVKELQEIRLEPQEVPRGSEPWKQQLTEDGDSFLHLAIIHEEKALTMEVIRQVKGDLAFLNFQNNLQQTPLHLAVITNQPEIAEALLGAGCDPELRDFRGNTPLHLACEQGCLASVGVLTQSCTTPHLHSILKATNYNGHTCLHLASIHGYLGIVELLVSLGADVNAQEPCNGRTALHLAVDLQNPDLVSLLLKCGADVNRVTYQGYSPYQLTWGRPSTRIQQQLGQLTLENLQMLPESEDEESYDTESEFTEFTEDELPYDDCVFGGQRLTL
# Outline: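 SNU182 cells pretreated with the mixture (20 and 40 µM) for 2 h, then exposed to TGF-β1 for 120 min. IκB protein assessed by Western blot, with GAPDH loading control.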
# SNU-182 [17] = assay: Inhibition of TGFbeta1-induced epithelial-mesenchymal transition in human SNU182 cells assessed as reduction in MMP9 activity measured after 48 hrs in presence of (E)-1-(9-Ethyl-9H-carbazol-3-yl)-5-(4-hydroxy-3-methoxyphenyl)pent-1-en-3-one by gelatin zymography assay; format: functional, cell-based; outline: as §3
inhibition [8],inhibition [9],inhibition [16],Structure (SMILES),growth inhibition (GI) (SNU-182 [1]),inhibition (SNU-182 [2]),inhibition (SNU-182 [3]),growth at 50 µM (SNU-182 [4]) [%],inhibition (SNU-182 [5]),growth inhibition (GI) (SNU-182 [6]),inhibition (SNU-182 [7]),inhibition (Homo sapiens),inhibition (SNU-182 [10]),inhibition (SNU-182 [11]),inhibition (SNU-182 [12]),inhibition (SNU-182 [13]),growth inhibition (GI) (SNU-182 [14]),inhibition (SNU-182 [15]),inhibition (SNU-182 [17])
–,–,–,CCn1c2ccccc2c2cc(/C=C/C(=O)CCc3ccc(O)c(OC)c3)ccc21,inactive,Dose-dependent effect,inactive,40,inactive,inactive,Active,Dose-dependent effect,–,–,–,–,–,–,–
Active,Dose-dependent effect,Active,COc1cc(CCC(C)=O)ccc1O,–,–,–,–,–,–,–,–,Dose-dependent effect,Dose-dependent effect,inactive,Dose-dependent effect,inactive,Dose-dependent effect,Active

# Reference: ChEMBL document CHEMBL3992541, “Combined treatment with zingerone and its novel derivative synergistically inhibits TGF-β1 induced epithelial-mesenchymal transition, migration and invasion of human hepatocellular carcinoma cells” (2017)
